HTRA1 inh = blocks human HTRA1 serine peptidase | Q92743 | recombinant HTRA1, FP-rhodamine activity-based probe, fluorescence polarization | inhibition, % at 5.96 µM | 340,000 tested, 0.5% active | AID 504803; in the data active = inhibition above about 36%;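 note: 0% = enzyme with DMSO and 100% = wells lacking enzyme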
Target sequence (Q92743 whole entry, looked up): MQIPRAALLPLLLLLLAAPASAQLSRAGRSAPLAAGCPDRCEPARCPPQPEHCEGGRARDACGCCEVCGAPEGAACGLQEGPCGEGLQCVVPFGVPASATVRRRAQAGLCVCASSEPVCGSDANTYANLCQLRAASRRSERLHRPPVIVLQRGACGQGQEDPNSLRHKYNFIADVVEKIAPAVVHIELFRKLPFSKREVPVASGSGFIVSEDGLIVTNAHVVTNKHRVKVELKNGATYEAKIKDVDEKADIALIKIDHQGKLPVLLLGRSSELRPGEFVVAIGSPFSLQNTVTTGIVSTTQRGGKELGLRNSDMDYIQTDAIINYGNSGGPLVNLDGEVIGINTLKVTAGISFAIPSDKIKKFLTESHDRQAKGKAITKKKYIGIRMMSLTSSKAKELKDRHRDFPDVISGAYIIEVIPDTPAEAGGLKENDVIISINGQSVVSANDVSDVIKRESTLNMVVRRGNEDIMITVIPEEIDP
ATG4B inhibitor = blocks human ATG4B protease cleavage of LC3 substrate; ATG4B cleavage of LC3-PLA2, NBD-HPC fluorescence, 1 h; inhibition, % at 8.33 µM; 340,000 tested, 0.51% active; AID 504462; Q9Y4P1; in the data active = inhibition above about 40%
ABHD4 inh = inhibitors of mouse ABHD4; purified mABHD4, FP-Rh probe fluorescence polarization; AID 720543; 370,000 tested, 0.54% active; inhibition, % at 8.92 µM;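 active = inhibition exceeding the mean over every tested compound plus 3 SD, cut at about 30% in these data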;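 note: 0% = plate median of compound wells and 100% = S159A mutant with DMSO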
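Assay system: wild-type mouse ABHD4 protein; compound: single nominal dose of 8.92 µM, 0.89% DMSO final; schedule: 45 min + 60 min at 25 °C; measured by: FP readout, ex 525 nm / em 598 nm; evaluation: % inhibition of FP-Rh probe binding versus controls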
PRMT1 FP inh = inhibitors of human PRMT1 | Q99873 | recombinant PRMT1, activity-based probe fluorescence polarization | inhibition, % at 2.79 µM | 370,000 tested, 1.3% active | AID 652257;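 active = inhibition above about 21% made by adding two undisclosed values, limit read from the data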
TCR CD3 inh = inhibitors of human TCR-CD3 interaction; 360,000 tested, 0.37% active; inhibition, % at 9.4 µM; TAMRA-labeled TCR probe fluorescence, biochemical; AID 651800; in the data active = inhibition above about 19%;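 note: recombinant mutant TCR 2C K166C tagged with TAMRA read by polarization; 0% = receptor in buffer alone and 100% = receptor with positive control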
SIAE inh = blocks human sialic acid acetylesterase; Q9HAT2; SIAE FP-Rh probe binding, fluorescence polarization; inhibition, % at 9.66 µM; 370,000 tested, 0.69% active;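 active = inhibition above a cutoff: mean of compounds within the control limits plus 3 SD of those, cut at about 17% in these data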;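 note: 0% = plate median of compound wells and 100% = probe without SIAE protein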
PRMT1 confirm = confirmation of human PRMT1 inhibitors. AID 687036. recombinant His-PRMT1, activity-based probe fluorescence polarization. shares compounds with PRMT1 FP inh. 3,300 tested, 42% active. inhibition, % at 2.79 µM;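 active = mean inhibition across replicates above the hit cutoff derived for the earlier primary screen, cut at about 22% in these data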
Numbers without * were called inactive; / = not tested or not shown. Shown are actives, neighbours in structure and some others; about 2.9% of the full set was active somewhere.

SMILES | HTRA1 inh | ATG4B inhibitor | ABHD4 inh | PRMT1 FP inh | TCR CD3 inh | SIAE inh | PRMT1 confirm
CCNC(=S)N/N=C/c1cn(Cc2ccc(F)cc2)c2ccccc12 | 3 | 8 | 3 | 0 | 1 | 9 | /
CC(C)C[C@@H]1COc2cccc(F)c2S(=O)(=O)N1C | / | / | 2 | -2 | / | 2 | /
Cc1ccc(S(=O)(=O)NCCCNS(C)(=O)=O)cc1 | -1 | 0 | -5 | 2 | 2 | -3 | /
COc1cc2c(cc1OC)CN(C1CC(=O)N(c3c(C)cccc3C)C1=O)CC2 (configuration not stated) | 0 | -15 | -10 | 32* | -7 | -8 | 1
CC[n+]1c(/C=C2/C=C(C)CC(C)(C)C2)sc2ccc(OC)cc21 | 8 | 1 | -3 | 36* | 0 | -6 | 1
CCCCCC[N+](C)(C)CCSSCC[N+](C)(C)CCCCCC | 0 | -16 | 7 | 91* | 9 | -2 | 56*
CC(C)(C)c1ccc(-c2nnc(SCC(=O)c3ccc([N+](=O)[O-])cc3)n2-c2ccc(Cl)cc2)cc1 | / | / | 12 | 3 | / | 1 | /
COCOc1ccc(/C=C/C(=O)c2c(OCOC)cc(OCOC)c(CC=C(C)C)c2O)cc1OCOC | / | -13 | / | / | / | / | /
O=C(NNC1CC(=O)N(c2ccc3c(c2)OCCO3)C1=O)c1ccc(Cl)cc1 (configuration not stated) | 4 | 2 | 5 | 56* | 0 | 1 | -5
Cc1ccc(/C=C/C(=O)c2ccc(O)cc2)cc1 | -4 | -6 | -31 | 2 | 8 | -7 | /
CCOC(=O)CC1(O)CSc2nc(N)cc(=O)n21 (configuration not stated) | / | / | 2 | -6 | -2 | 10 | /
Cc1cccc(NC(=O)CN2C(=O)N/C(=C/c3ccc(C)o3)C2=O)c1 | 2 | 10 | 12 | 65* | -2 | 6 | 50*
CC(=O)Nc1ccc(NC(=O)C(C)OC(=O)/C(C#N)=C/c2ccc(N(C)C)cc2)cc1 (configuration not stated) | -14 | 0 | -29 | 30* | -20 | -134 | 39*
O=C1CC(Sc2nnc(-c3ccccc3O)o2)C(=O)N1c1ccccc1 (configuration not stated) | -2 | -12 | 9 | 66* | -2 | -3 | 65*
COc1ccc(CCNC(=O)c2cc(-c3ccco3)nc3ccccc23)cc1 | / | 6 | -19 | 40* | 5 | -10 | 16
CCN(C(=O)CSc1nnc(-c2ccc(OC)cc2)n1N)c1c(N)n(Cc2ccccc2)c(=O)[nH]c1=O | 8 | -35 | 8 | 36* | -1 | 6 | 28*
COC(=O)c1cc(N2CCN(C)CC2)nc2ccccc12 | 3 | 8 | 7 | 83* | 8 | -2 | 5
S=C1NC2=C(CCC/C2=C\c2ccccc2)C(c2ccccc2)N1 (configuration not stated) | -17 | -3 | 11 | 43* | -1 | 6 | 32*
CN(C)C(CNC(=O)c1cccc(S(=O)(=O)Nc2ccc(SC(F)F)cc2)c1)c1ccccc1 (configuration not stated) | -2 | -24 | 1 | 44* | -9 | -4 | 62*
Cc1ccc(CN(C)C(=O)c2ccccc2Oc2ccccc2)o1 | -10 | -6 | 5 | 34* | 4 | 1 | 14
Fc1ccc(-c2cc(-c3nnc4sc(-c5ccco5)nn34)[nH]n2)cc1 | / | / | -21 | -4 | / | -12 | /
Cc1cc(C)c(C)c(S(=O)(=O)N2C(=S)NC(=O)C2C(C)C)c1C (configuration not stated) | -11 | 1 | -5 | 28* | 5 | 0 | 6
CCOc1ccc2nc3sc(C(=O)N4CCOCC4)c(N)c3cc2c1 | 0 | -4 | 4 | 28* | -6 | 1 | 3
COCCCN(C(=O)c1cc(-c2ccco2)nc2ccccc12)c1c(N)n(Cc2ccccc2)c(=O)[nH]c1=O | 3 | -3 | -8 | 47* | 18 | 4 | 11
CCCC(=O)OCCNc1cc(Sc2nc3ccccc3[nH]2)c2nonc2c1[N+](=O)[O-] | 0 | -5 | 17 | 67* | 0 | 10 | 73*
SMILES | HTRA1 inh | ATG4B inhibitor | ABHD4 inh | PRMT1 FP inh | TCR CD3 inh | SIAE inh | PRMT1 confirm
O=C(CCCSc1ccc(Cl)cc1)Nc1cc(S(=O)(=O)N2CCOCC2)ccc1O | -5 | -64 | 10 | 49* | -3 | -8 | 22*
COc1ccc2[nH]cc(C(C)c3c[nH]c4ccccc34)c2c1 (configuration not stated) | / | / | 0 | 1 | / | 9 | /
COC(=O)c1cc(-c2ccccc2)c(=O)n2c1CCC2 | / | / | 0 | -5 | / | -2 | /
O=C(OC12CCCN(C1)/C(=C/c1cccnc1)C2)c1ccc(F)cc1 (configuration not stated) | / | / | 1 | -1 | / | -1 | /
COC(=O)[C@]12C[C@H](CC(=O)N3CCSCC3)C(=O)N(CCc3ccc(OC)c(OC)c3)C1=C[C@H](C(C)C)O[C@@H]2C1CC1 | / | / | -5 | 5 | / | -4 | /
c1cc2c(cc1-c1csc(NNC3=NCCCCC3)n1)OCCO2 | / | -9 | 15 | 75* | -8 | 9 | 24*
Cc1ccccc1NC(=O)CC1SC(=NC2CCCCC2)NC1=O (configuration not stated) | 4 | -6 | -2 | 32* | -7 | 0 | 3
Cc1ccccc1NCc1ccccc1O | 11 | 0 | 3 | 3 | 7 | -1 | /
O=C1c2cccc3c(N4CCCCC4)ccc(c23)C(=O)N1c1ccccn1 | -2 | 0 | -6 | 8 | 8 | 4 | /
COc1cc(Cl)ccc1NC(=S)N(CCCN1CCOCC1)Cc1cn(C)c2ccccc12 | -5 | -11 | 10 | 34* | -9 | 0 | 37*
CN(C(=O)COC(=O)c1cc2ccccc2oc1=O)C1CCCCC1 | 5 | -3 | 5 | 27* | -7 | 4 | 4
COc1ccc(C2=CC(c3ccco3)n3ncnc3N2)cc1 (configuration not stated) | 0 | -5 | / | / | / | / | /
CC(C(=O)O)N1C(=O)C2C3CC(C2C1=O)C1C(c2ccccc2)c2sc(=O)[nH]c2SC31 (configuration not stated) | 4 | 1 | 3 | 29* | 12 | 5 | 21*
CC(=O)Nc1ccc(Sc2ccc([N+](=O)[O-])o2)cc1 | -6 | -6 | 6 | 34* | 1 | -6 | 36*
C[C@@H](CCCCC1(C)OCCO1)CCC(=O)N(c1ccccc1)c1ccccc1 | / | / | -4 | 4 | / | 2 | /
CCn1c(C)cc(/C=C2\NC(=O)N(CC(=O)Nc3cccc(C)c3)C2=O)c1C | 2 | 18 | -12 | 1 | -25 | -3 | /
COc1cccc(Nc2n[nH]c(=S)s2)c1 | 5 | -2 | 0 | 43* | 8 | 5 | 36*

High-throughput results: PubChem BioAssay, several laboratories
